Experimental data published in publication PMC8859983 (Biomaterials science, 2020).
Entries after “also recorded” stand apart in the source; their conditions may differ. Each block holds one substance with its values, some of them ahead of it.

What was measured:
[1] = system: recombinant MT1-MMP; experiment: Fluorescence activation; assay type: biochemical, human; settings: for activation efficiency by MT1-MMP / selectivity for MT1-MMP compared with MMP-2: 1 μM probe; for activation efficiency by MT1-MMP: 15 nM MT1-MMP, 7 min incubation at 37 °C; for selectivity for MT1-MMP compared with MMP-2: 15 nM enzyme, 37 °C
In short: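 Catalysis velocity: FRET probes at 1 μM incubated with 15 nM refolded recombinant MT1-MMP for 7 min at 37 °C. Fluorescence from substrate hydrolysis recorded at the set time.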

[2] = system: HT-1080 cells; experiment: Cell uptake / cell imaging of probes; assay type: cell-based, human; settings: for cell uptake: 5 μM probe, 2 h at 37 °C, FAM fluorescence, confocal imaging
In short: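 HT-1080 cells in RPMI 1640 with 10% FBS, penicillin and streptomycin at 37 °C, 5% CO₂. Seeded on glass-bottom dishes overnight, then fresh medium. Incubated with 5 μM probe for 2 h at 37 °C, ± 5 μM GM6001. Washed three times with PBS, fixed 10 min in 4% paraformaldehyde, DAPI-stained, then imaged for FAM fluorescence.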

[3] = system: HT-1080 tumor; experiment: Optical in vivo imaging after intratumoral injection; set-up: species or system BALB/c nude mice; settings: 50 nmol intratumoral, IVIS; for fluorescence in the tumor site: 0.5–6 h post injection
In short: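 Subcutaneous HT-1080 xenografts in nude mice; four groups (n = 3) with similar tumor size. Probe or control given intratumorally at 50 nmol. IVIS imaging of FAM (Ex/Em 492/518 nm) at 0.5, 1, 2, 4.5 and 6 h under 2.5% isoflurane in oxygen (1.5 L min⁻¹). Radiant efficiency quantified at tumor site.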

[4] = target: T1, recombinant human MT1-MMP (Homo sapiens, UniProt P50281); experiment: Enzyme kinetics of fluorogenic probes, FRET peptide cleavage assay; assay type: biochemical; settings: for kcat/Km: specificity constant, 15 nM refolded MT1-MMP, 37 °C, pH 8.0, mean ± SD
In short: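 Refolded His-tagged human MT1-MMP catalytic/hinge construct (E. coli), 15 nM, with 0.5–4.5 μM FRET probes at 37 °C. Initial cleavage rates measured over 28 s. Km and Vmax from Michaelis–Menten fit; kcat = Vmax/[enzyme]. Mean ± SD.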

[5] = target: T1, recombinant human MT1-MMP; experiment: Effect of binding peptide on catalysis of P-1 by MT1-MMP; assay type: biochemical; settings: binding peptide 0.47 μM to 640 μM, pre-incubated with MT1-MMP
In short: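 His-tagged human MT1-MMP catalytic plus hinge domains (Tyr112–Ile318) expressed in E. coli BL21(DE3)pLysS. Purified on Ni-NTA in urea and refolded by gradient dialysis. Enzyme pre-incubated with binding peptide (0.47–640 μM) before cleavage of FRET peptide substrate. Ex 328/Em 393 nm.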

[6] = system: HUVEC cells; experiment: MTT cell cytotoxicity assay; assay type: cell-based, human; settings: 10 μM to 100 μM, 48 h, Fig. S2
In short: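 HUVEC seeded at 4×10³–5×10³ cells/well and incubated 12 h. Then exposed to test compound at 10–100 μM for 48 h. MTT (5 mg mL⁻¹ stock in PBS) added for 4 h, formazan dissolved in DMSO, absorbance read at 490 nm.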

[7] = system: HT-1080 tumor; experiment: Ex vivo tumor imaging and biodistribution after intravenous injection; assay type: in vivo, BALB/c nude mice; settings: for fluorescence intensity / accumulation in the tumors: tumor cryosections 4.5 h post injection, n = 3 per group
In short: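 BALB/c nude mice (4 weeks old) given 1×10⁶ HT-1080 cells in PBS subcutaneously, right flank. At tumor volume ~0.5–1 cm³, four groups (n = 3) received 50 nmol probe by tail-vein injection. Tumors harvested 4.5 h later, cryosectioned, stained with DiI (membrane) and DAPI (nuclei), and examined by fluorescence microscopy.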

Substance: (FAM)-PLGLK-(Dabcyl)-AR-HWKHLHNTKTFL [Probe P-9]
- activation efficiency by MT1-MMP [1]: lower activation efficiency than P-7; also recorded: lower activation efficiency by MT1-MMP than P-8
- selectivity for MT1-MMP compared with MMP-2 [1]: higher selectivity for MT1-MMP compared with MMP-2
- substrate inhibition of MT1-MMP ([1]; data not included): induced the substrate inhibition of MT1-MMP at higher concentrations
- cell uptake [2]: higher cell uptake than P-8
- fluorescence in the tumor site [3]: hardly detected

Substance: (Mca)-PLGL-(Dpa)-AR-HWKHLHNTKTFL [Probe P-2]
- probe concentration above which substrate inhibition of MT1-MMP was induced ([1]; data not included): higher than 1.5 μM

- kcat/Km [4]: 450 ± 30 M⁻¹ s⁻¹
Substance: (Mca)-PLGL-(Dpa)-AR-NH2 [Probe P-1, reference compound]

Substance: (Mca)-PLGL-(Dpa)-AR-(PEG)12-HWKHLHNTKTFL [Probe P-5]
- fold decreased Km value compared with control probe P-1 ([4]; MT1-MMP): 5.4 fold
- fold enhanced hydrolysis rate (kcat) compared with control probe P-1 ([4]; MT1-MMP): 2.5 fold
- fold specificity (kcat/Km) to MT1-MMP compared with control probe P-1 ([4]; MT1-MMP): ~14 fold
- kcat/Km [4]: 6150 ± 440 M⁻¹ s⁻¹
- selectivity for MT1-MMP compared with MMP-2 [1]: significantly higher activation folds when incubated with MT1-MMP than with MMP-2

- effect on the catalysis of P-1 by the recombinant MT1-MMP [5]: had no effect
Substance: HWKHLHNTKTFL [MT1-AF7p]

Substance: (Mca)-PLGL-(Dpa)-AR-(PEG)6-HWKHLHNTKTFL [Probe P-4]
- kcat/Km [4]: 4420 ± 370 M⁻¹ s⁻¹

Substance: (Mca)-PLGL-(Dpa)-AR-(PEG)24-HWKHLHNTKTFL [Probe P-6]
- kcat/Km [4]: 1110 ± 90 M⁻¹ s⁻¹

Substance: (FAM)-PLGLK-(Dabcyl)-AR-(PEG)12-HWKHLHNTKTFL [Probe P-7]
- Km value compared with P-5 ([4]; MT1-MMP, Table S1): much higher Km value of P-7 than P-5
- kcat value compared with P-5 ([4]; MT1-MMP, Table S1): higher kcat value than P-5
- cytotoxicity [6]: low toxicity
- cell uptake [2]: much higher cell uptake compared with the control cells MCF-7; also recorded: much higher cell uptake compared with P-8 and P-9
- cell uptake in the presence of MMP inhibitor GM6001 ([2]; HT-1080, 5 μM probe, GM6001 5 μM): decreased
- location of the activated probe in frozen tissue slices ([7]; 50 nmol i.v., 4.5 h post injection): located in the cytosol
- fluorescence intensity / accumulation in the tumors ([7]; 50 nmol i.v.): strongest fluorescence intensity
- organs in which the probe was activated (biodistribution) ([7]; 50 nmol, tail vein injection, FAM fluorescence, Fig. S3): predominantly in the tumor, liver, and kidney
- time to maximum fluorescent intensity at tumor ([3]; Ex/Em 492/518 nm, n = 3 per group): about 1 h

Substance: (FAM)-PLGLK-(Dabcyl)-AR-NH2 [Probe P-8]
- activation efficiency by MT1-MMP [1]: lower activation efficiency than P-7
- selectivity for MT1-MMP compared with MMP-2 [1]: higher selectivity for MT1-MMP compared with MMP-2
- substrate inhibition of MT1-MMP ([1]; data not included): induced the substrate inhibition of MT1-MMP at higher concentrations
- fluorescence intensity / accumulation in the tumors ([7]; 50 nmol i.v.): weaker fluorescence intensities
- fluorescence in the tumor site [3]: hardly detected
